Activity calls are given as the source filed them. The rule behind the calls is not given here.

The values that follow come from ChEMBL document CHEMBL3120154, “2-[N-Alkyl(R-phenyl)-aminomethyl]-3-phenyl-7-trifluoromethylquinoxalines as anticancer agents inhibitors of folate enzymes” (Eur J Med Chem, 2014).

Test [1] has as its system NCI-H460. Nature of the test: Cytotoxicity against human NCI-H460 cells assessed as cell growth at 10^-4 M after 48 hrs by alamar blue assay relative to untreated control. The test is classed as functional. The following applies: NCI-H460, 48 h, read-out: Activity. Put shortly: (§1)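 Three-cell-line prescreen. Each line was inoculated and preincubated on a microtiter plate, then the agent was added at a single concentration (10^-4 or 10^-5 M) and incubated 48 h. Endpoint was measured with alamar blue, and growth is reported as a percentage of untreated control cells.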
Background: Alamar Blue is a resazurin reagent that responds to reducing activity.

Test [2] concerns MCF7. As to the kind of experiment: Cytotoxicity against human MCF7 cells assessed as cell growth at 10^-4 M after 48 hrs by alamar blue assay relative to untreated control. The following applies: MCF7, 48 h, read-out: Activity. Type of test: functional. Summed up: as §1
The next test addresses T1, Dihydrofolate reductase (Homo sapiens, UniProt P00374).
T1 sequence (P00374 whole entry): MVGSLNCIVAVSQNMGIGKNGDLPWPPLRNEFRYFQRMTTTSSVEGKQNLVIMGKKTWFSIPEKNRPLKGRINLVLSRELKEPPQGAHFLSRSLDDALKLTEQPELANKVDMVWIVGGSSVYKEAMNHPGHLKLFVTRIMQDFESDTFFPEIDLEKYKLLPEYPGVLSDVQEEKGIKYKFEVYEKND
Nature of the test: Competitive inhibition of human dihydrofolate reductase by spectrophotometry.

In another test the target is Thymidylate synthase (Homo sapiens, UniProt P04818). Nature of the test: Competitive inhibition of human thymidylate synthase by spectrophotometry.
The subject of test [3] is SF-268. As to the kind of experiment: Cytotoxicity against human SF268 cells assessed as cell growth at 10^-4 M after 48 hrs by alamar blue assay relative to untreated control. To be noted: SF-268, 48 h, read-out: Activity. The test is classed as functional. Summed up:
(§2)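 Three-cell-line prescreen at NCI. Each line was seeded and pre-incubated, then given a single concentration (10^-4 or 10^-5 M) and incubated for 48 h. The end-point was alamar blue. The value is percent growth of treated cells versus untreated control cells, with negative numbers indicating cell kill.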

Test [4] relates to SF-268. Nature of the test: Cytotoxicity against human SF268 cells assessed as cell growth at 10^-5 M after 48 hrs by alamar blue assay relative to untreated control. To be noted: SF-268, 48 h, read-out: Activity. Type of test: functional. Put shortly: as §2
In test [5] the test system is NCI-H460. As to the kind of experiment: Cytotoxicity against human NCI-H460 cells assessed as cell growth at 10^-5 M after 48 hrs by alamar blue assay relative to untreated control. The test is classed as functional. To be noted: NCI-H460, 48 h, read-out: Activity. Summed up: as §1
Test [6] relates to MCF7. As to the kind of experiment: Cytotoxicity against human MCF7 cells assessed as cell growth at 10^-5 M after 48 hrs by alamar blue assay relative to untreated control. The following applies: MCF7, 48 h, read-out: Activity. The test is classed as functional. Summed up:
as §1

For test [7], the target named is Dihydrofolate reductase (Homo sapiens) (UniProt P00374). As to the kind of experiment: Competitive inhibition of human dihydrofolate reductase at 10 uM by spectrophotometry.

In the case of `C#CCN(Cc1nc2cc(C(F)(F)F)ccc2nc1-c1ccccc1)c1cc(OC)c(OC)c(OC)c1`, the growth at 100 µM with NCI-H460 [1] was found to be 104%; with MCF7 [2] it was 64%; with SF-268 [3], 102%. Further, the results for the Ki at Dihydrofolate reductase and on Thymidylate synthase were 4 µM and 5 µM, respectively.

`CCN(Cc1nc2cc(C(F)(F)F)ccc2nc1-c1ccccc1)c1ccc(C)cc1` yielded a Ki at Dihydrofolate reductase of 4 µM.

Regarding `CCN(Cc1nc2cc(C(F)(F)F)ccc2nc1-c1ccccc1)c1ccc(F)cc1`, the values for the growth at 10 µM with SF-268 [4], with NCI-H460 [5] and in the test on MCF7 [6] were 102%, 92% and 103%, respectively. Further, the affinity at Dihydrofolate reductase corresponds to a Ki of 3 µM.

Take `C#CCN(Cc1nc2cc(C(F)(F)F)ccc2nc1-c1ccccc1)c1ccc(CC(=O)OCC)cc1`: the growth at 100 µM with NCI-H460 [1] came to 115%; with MCF7 [2] it was 106%; in the test with SF-268 [3], 111%. Also, affinity at Dihydrofolate reductase was put at a Ki of 3 µM.

Turning to `CCOC(=O)Cc1ccc(N(C)Cc2nc3cc(C(F)(F)F)ccc3nc2-c2ccccc2)cc1`, the figures for the growth at 100 µM with NCI-H460 [1], with MCF7 [2] and in the test with SF-268 [3] were 125%, 105% and 107%, respectively. Besides, the inhibition entry in [7] was “inactive”.

`CCN(Cc1nc2cc(C(F)(F)F)ccc2nc1-c1ccccc1)c1ccc(OC)cc1`: the growth at 100 µM in the test with NCI-H460 [1] was 63%; in the test on MCF7 [2] it was 54%; in the test on SF-268 [3], 89%. The Ki on Dihydrofolate reductase worked out at 7 µM.

As to `CN(Cc1nc2cc(C(F)(F)F)ccc2nc1-c1ccccc1)c1ccc(F)cc1`, the results for the growth at 100 µM in the test on NCI-H460 [1], in the test with MCF7 [2] and with SF-268 [3] were 119%, 180% and 125%, respectively. The same molecule had a Ki on Dihydrofolate reductase of 5 µM.

In the case of `C#CCN(Cc1nc2cc(C(F)(F)F)ccc2nc1-c1ccccc1)c1ccc(OC)cc1`, the growth at 100 µM in the test on NCI-H460 [1] came out at 98%; in the test on MCF7 [2] it was 82%; in the test on SF-268 [3], 103%. Also, the Ki on Dihydrofolate reductase is 3 µM.

`C#CCN(Cc1nc2cc(C(F)(F)F)ccc2nc1-c1ccccc1)c1ccc(C(F)(F)F)cc1F`: the growth at 100 µM was 61% in the test with NCI-H460 [1], 87% in the test with MCF7 [2] and 110% in the test with SF-268 [3].

`C#CCN(Cc1nc2cc(C(F)(F)F)ccc2nc1-c1ccccc1)c1ccc(Cl)cc1`: the growth at 100 µM in the test on NCI-H460 [1] stood at 85%; in the test with MCF7 [2], 67%; in the test with SF-268 [3] it was 84%. This molecule also came in with a Ki at Dihydrofolate reductase of 4 µM.

Turning to `CN(Cc1nc2cc(C(F)(F)F)ccc2nc1-c1ccccc1)c1ccc(Cl)cc1`, the growth at 10 µM came to 108% with SF-268 [4], 118% in the test on NCI-H460 [5] and 109% with MCF7 [6]. Further, the Ki on Dihydrofolate reductase was 5 µM.

On to `COc1cc(N(C)Cc2nc3cc(C(F)(F)F)ccc3nc2-c2ccccc2)cc(OC)c1OC`, for which the growth at 100 µM in the test with NCI-H460 [1] was determined as 77%; with MCF7 [2], 61%; in the test on SF-268 [3], 97%. The affinity on Dihydrofolate reductase, expressed as Ki, was 5 µM.

Consider `CCN(Cc1nc2cc(C(F)(F)F)ccc2nc1-c1ccccc1)c1ccc(F)c(F)c1`, for which the growth at 10 µM stood at 94% in the test with SF-268 [4], 81% in the test on NCI-H460 [5] and 73% with MCF7 [6]. In addition, on Dihydrofolate reductase, the Ki was 5 µM.

On Dihydrofolate reductase, `CCN(Cc1nc2cc(C(F)(F)F)ccc2nc1-c1ccccc1)c1cc(OC)c(OC)c(OC)c1` showed a Ki of 6 µM.

For `CN(Cc1nc2cc(C(F)(F)F)ccc2nc1-c1ccccc1)c1ccc(F)c(F)c1`, the results for the growth at 10 µM with SF-268 [4], in the test on NCI-H460 [5] and in the test with MCF7 [6] were 97%, 88% and 114%, respectively. Moreover, the figures for the Ki at Dihydrofolate reductase and on Thymidylate synthase were 4 µM and 0.27 µM, respectively.

`CCOC(=O)Cc1ccc(N(CC)Cc2nc3cc(C(F)(F)F)ccc3nc2-c2ccccc2)cc1` returned a Ki on Dihydrofolate reductase of 3 µM.

Regarding `Cc1ccc(N(C)Cc2nc3cc(C(F)(F)F)ccc3nc2-c2ccccc2)cc1`, the growth at 10 µM turned out to be 121% in the test with SF-268 [4], 116% in the test with NCI-H460 [5] and 115% in the test on MCF7 [6]. The molecule also had a Ki on Dihydrofolate reductase of 11 µM.

Consider `CCOC(=O)CC[C@H](NC(=O)c1ccc(N(CC)Cc2nc3cc(C(F)(F)F)ccc3nc2-c2ccccc2)cc1)C(=O)OCC`, for which, on Dihydrofolate reductase, the affinity corresponds to a Ki of 4 µM.

For `COc1ccc(N(C)Cc2nc3cc(C(F)(F)F)ccc3nc2-c2ccccc2)cc1OC`, the figures for the growth at 100 µM in the test with NCI-H460 [1], in the test with MCF7 [2] and with SF-268 [3] were 88%, 54% and 103%, respectively. At Dihydrofolate reductase, this molecule came in with a Ki of 8 µM.

For `COc1ccc(N(C)Cc2nc3cc(C(F)(F)F)ccc3nc2-c2ccccc2)cc1`, the growth at 100 µM with NCI-H460 [1] turned out to be 125%; in the test with MCF7 [2], 105%; in the test with SF-268 [3], 107%. On Dihydrofolate reductase, this molecule had a Ki of 3 µM.

As for `C#CCN(Cc1nc2cc(C(F)(F)F)ccc2nc1-c1ccccc1)c1ccc(OC)c(OC)c1`, the figures for the growth at 100 µM in the test with NCI-H460 [1], in the test on MCF7 [2] and in the test on SF-268 [3] were 80%, 119% and 109%, respectively. For the same molecule, the Ki on Dihydrofolate reductase was determined as 3 µM.

`CN(Cc1nc2cc(C(F)(F)F)ccc2nc1-c1ccccc1)c1ccc(OC(F)(F)F)cc1` showed a Ki on Dihydrofolate reductase of 3 µM.

Turning to `CCN(Cc1nc2cc(C(F)(F)F)ccc2nc1-c1ccccc1)c1ccc(OC(F)(F)F)cc1`, the growth at 100 µM is 83% with NCI-H460 [1], 61% with MCF7 [2] and 85% in the test with SF-268 [3]. At Dihydrofolate reductase, the Ki was determined as 5 µM.

For the molecule `CCN(Cc1nc2cc(C(F)(F)F)ccc2nc1-c1ccccc1)c1ccc(Cl)cc1`, the figures for the growth at 100 µM in the test with NCI-H460 [1], in the test on MCF7 [2] and in the test with SF-268 [3] were 68%, 46% and 81%, respectively. This molecule also registered a Ki at Dihydrofolate reductase of 3 µM.

Consider `C#CCN(Cc1nc2cc(C(F)(F)F)ccc2nc1-c1ccccc1)c1ccccc1Cl`, for which the growth at 100 µM amounted to 101% in the test with NCI-H460 [1], 102% in the test with MCF7 [2] and 87% with SF-268 [3]. Besides, at Dihydrofolate reductase, affinity was put at a Ki of 2 µM.

The molecule `CCOC(=O)CC[C@H](NC(=O)c1ccc(N(C)Cc2nc3cc(C(F)(F)F)ccc3nc2-c2ccccc2)cc1)C(=O)OCC` showed a Ki on Dihydrofolate reductase of 0.2 µM.

In general, Ki refers to a dissociation constant, usually derived from enzyme kinetics or from competition with a known ligand. A lower Ki goes with tighter binding.
